Laboratory results as given in ChEMBL document CHEMBL4359830, “Discovery and structure-activity relationship of novel diphenylthiazole derivatives as BTK inhibitor with potent activity against B cell lymphoma cell lines” (Eur J Med Chem, 2019).
pIC50: −log10 of the molar value.

Assays:
Ramos [1] = assay: Cell cycle arrest in human Ramos cells assessed as accumulation at G0/G1 phase at 1 uM measured after 48 hrs by propidium iodide/RNase staining based flow cytometric analysis (reference value: 37.66 %); assay type: functional
Raji [2] = assay: Cell cycle arrest in human Raji cells assessed as accumulation at G0/G1 phase at 1 uM measured after 48 hrs by propidium iodide/RNase staining based flow cytometric analysis (reference value: 48.68 %); assay type: functional
Ramos [3] = assay: Antiproliferative activity against human Ramos cells at 40 uM measured after 72 hrs by CCK-8 assay relative to control; assay type: functional
Outline: (§1)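 Ramos or Raji cells in RPMI-1640 with 10% FBS and 1% penicillin-streptomycin at 37 °C, 5% CO2. Seeded at 2000–3000 cells/well one day before compound addition. Exposure 72 h, then CCK-8 with absorbance at 450 nm. […] Single-point inhibition at 40 µM reported as mean ± standard deviation.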

Raji [4] = assay: Induction of apoptosis in human Raji cells assessed as viable cells at 5 uM measured after 15 mins by Annexin-V-APC staining-based flow cytometric analysis (reference value: 97.5 %); assay type: functional
Ramos [5] = assay: Cell cycle arrest in human Ramos cells assessed as accumulation at G2/M phase at 1 uM measured after 48 hrs by propidium iodide/RNase staining based flow cytometric analysis (reference value: 5.98 %); assay type: functional
Ramos [6] = assay: Antiproliferative activity against human Ramos cells measured after 72 hrs by CCK-8 assay; assay type: functional, cell-based; outline: as §1
Ramos [7] = assay: Induction of apoptosis in human Ramos cells assessed as necrotic cells at 5 uM measured after 15 mins by Annexin-V-APC staining-based flow cytometric analysis (reference value: 1.50 %); assay type: functional
Ramos [8] = assay: Induction of apoptosis in human Ramos cells assessed as late apoptotic cells at 5 uM measured after 15 mins by Annexin-V-APC staining-based flow cytometric analysis (reference value: 1.85 %); assay type: functional
Ramos [9] = assay: Induction of apoptosis in human Ramos cells assessed as early apoptotic cells at 5 uM measured after 15 mins by Annexin-V-APC staining-based flow cytometric analysis (reference value: 0.14 %); assay type: functional
Raji [10] = assay: Cell cycle arrest in human Raji cells assessed as accumulation at G2/M phase at 1 uM measured after 48 hrs by propidium iodide/RNase staining based flow cytometric analysis (reference value: 18.14 %); assay type: functional
Raji [11] = assay: Induction of apoptosis in human Raji cells assessed as late apoptotic cells at 5 uM measured after 15 mins by Annexin-V-APC staining-based flow cytometric analysis (reference value: 0.57 %); assay type: functional
Raji [12] = assay: Antiproliferative activity against human Raji cells measured after 72 hrs by CCK-8 assay; assay type: functional, cell-based; outline: as §1
Ramos [13] = assay: Induction of apoptosis in human Ramos cells assessed as viable cells at 5 uM measured after 15 mins by Annexin-V-APC staining-based flow cytometric analysis (reference value: 96.5 %); assay type: functional
Raji [14] = assay: Cell cycle arrest in human Raji cells assessed as accumulation at S phase at 1 uM measured after 48 hrs by propidium iodide/RNase staining based flow cytometric analysis (reference value: 33.18 %); assay type: functional
Ramos [15] = assay: Cell cycle arrest in human Ramos cells assessed as accumulation at S phase at 1 uM measured after 48 hrs by propidium iodide/RNase staining based flow cytometric analysis (reference value: 56.35 %); assay type: functional
Raji [16] = assay: Induction of apoptosis in human Raji cells assessed as early apoptotic cells at 5 uM measured after 15 mins by Annexin-V-APC staining-based flow cytometric analysis (reference value: 0.021 %); assay type: functional
Raji [17] = assay: Antiproliferative activity against human Raji cells at 40 uM measured after 72 hrs by CCK-8 assay relative to control; assay type: functional; outline: as §1
Raji [18] = assay: Induction of apoptosis in human Raji cells assessed as necrotic cells at 5 uM measured after 15 mins by Annexin-V-APC staining-based flow cytometric analysis (reference value: 1.87 %); assay type: functional
[19] = biological target: Tyrosine-protein kinase BTK (Homo sapiens, UniProt Q06187); assay: Inhibition of human recombinant full length N-terminal His tagged BTK expressed in baculovirus infected Sf9 cells using poly (Glu,Tyr) 4:1 as substrate measured after 60 mins in presence of ATP by ADP-Glo kinase assay
Raji [20] = assay: Potency index, ratio of ibrutinib IC50 to compound IC50 for antiproliferative activity against human Raji cells; assay type: functional

Sequence of Tyrosine-protein kinase BTK (Q06187 whole entry): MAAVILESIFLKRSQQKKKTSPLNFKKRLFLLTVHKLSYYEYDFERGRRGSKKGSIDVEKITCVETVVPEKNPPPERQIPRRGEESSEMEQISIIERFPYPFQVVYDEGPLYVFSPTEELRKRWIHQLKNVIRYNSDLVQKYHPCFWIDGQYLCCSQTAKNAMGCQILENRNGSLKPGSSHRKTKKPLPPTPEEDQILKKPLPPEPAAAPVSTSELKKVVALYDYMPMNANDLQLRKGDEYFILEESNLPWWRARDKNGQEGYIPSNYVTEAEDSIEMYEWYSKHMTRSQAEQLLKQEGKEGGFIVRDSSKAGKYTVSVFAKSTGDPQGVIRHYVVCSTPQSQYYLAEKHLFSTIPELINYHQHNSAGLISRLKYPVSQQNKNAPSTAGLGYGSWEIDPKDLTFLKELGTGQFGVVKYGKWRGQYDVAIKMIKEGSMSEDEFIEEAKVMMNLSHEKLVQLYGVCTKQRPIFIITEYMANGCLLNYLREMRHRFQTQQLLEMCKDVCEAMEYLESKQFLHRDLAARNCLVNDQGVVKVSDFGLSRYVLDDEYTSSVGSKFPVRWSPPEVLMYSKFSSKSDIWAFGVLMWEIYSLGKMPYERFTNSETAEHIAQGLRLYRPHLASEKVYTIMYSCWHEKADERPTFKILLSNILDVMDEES

For `C=CC(=O)N1CCC[C@@H](n2nc(-c3ccc(Oc4ccccc4)cc3)c3c(N)ncnc32)C1` [IBRUTINIB], which Activity (Ramos [1]) is on record?
Its Activity is 68.45%.

What about the Activity (Raji [2]) of the same molecule?
The Activity was 70.42%.

And the “inhibition (INH)” value (Ramos [3])?
Its value is 81.2%.

What about the Activity (Raji [4]) of the same molecule?
The Activity was 94.8%.

What about the Activity (Ramos [5]) of the same molecule?
Its Activity is 2.81%.

What about the pIC50 (Ramos [6]) of the same molecule?
Its pIC50 is 4.83.

What about the Activity (Ramos [7]) of the same molecule?
The Activity was 4.92%.

And the Activity (Ramos [8])?
Its Activity is 5.88%.

And the Activity (Ramos [9])?
The Activity was 0.13%.

What about the Activity (Raji [10]) of the same molecule?
The Activity was 14.92%.

And the Activity (Raji [11])?
Its Activity is 1.14%.

What about the pIC50 (Raji [12]) of the same molecule?
The pIC50 was 4.80.

What about the Activity (Ramos [13]) of the same molecule?
Its Activity is 89.1%.

What about the Activity (Raji [14]) of the same molecule?
The Activity was 14.66%.

What about the Activity (Ramos [15]) of the same molecule?
Its Activity is 28.73%.

What about the Activity (Raji [16]) of the same molecule?
Its Activity is 0.01%.

What about the “inhibition (INH)” value (Raji [17]) of the same molecule?
Its value is 76.23%.

And the Activity (Raji [18])?
Its Activity is 4.01%.

What does the source list for `O=C(Nc1cccc(-c2nc(Nc3ccc(N4CCOCC4)cc3)c(C(=O)O)s2)c1)c1ccc(F)cc1`?
inhibition at 40 µM (Ramos [3]; Homo sapiens, Ramos, 72 h): 90.5%; pIC50 (Ramos [6]): 5.45; pIC50 (Raji [12]): 5.92; pIC50 [19]: 5.95; inhibition at 40 µM (Raji [17]; Homo sapiens, Raji, 72 h): 96.4%; Ratio IC50 (Raji [20]): 13
